In ChEMBL document CHEMBL2396601, “Synthesis and antiprotozoal activity of dicationic m-terphenyl and 1,3-dipyridylbenzene derivatives” (J Med Chem, 2013):
Activity calls are given as the source filed them. The calls are words filed in the database; no cut-off is given here.

What was measured:
[1] = test system: Trypanosoma brucei rhodesiense; experiment: Antiprotozoal activity against Trypanosoma brucei rhodesiense STIB900 infected in NMRI mouse assessed as host mean survival days at 10 mg/kg, ip; assay type: functional; conditions: route intraperitoneal
How it was run: (§1)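 Acute-stage HAT mouse model infected with STIB900. Cure means survival to 60 days after infection with no parasitemia relapse. Mean survival days are counted from infection and use every mouse: relapsed mice, plus cured mice entered as >60 days.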

[2] = test system: Trypanosoma brucei rhodesiense; experiment: Antiprotozoal activity against Trypanosoma brucei rhodesiense STIB900 infected in NMRI mouse assessed as host mean survival days at 5 mg/kg, ip qd for 4 days; assay type: functional; conditions: route intraperitoneal; how it was run: as §1
[3] = test system: Trypanosoma brucei rhodesiense; experiment: Antiprotozoal activity against Trypanosoma brucei rhodesiense STIB900 infected in NMRI mouse assessed as reduction of parasitemia relapse at 10 mg/kg, ip; assay type: functional, organism-based; design: dose 10 mg/kg
How it was run: (§2)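 Mouse model of acute (early) stage HAT with T. b. rhodesiense STIB900, groups of 4 mice. Amidines dosed intraperitoneally, 4 daily doses of 5 mg/kg or single doses; prodrugs dosed orally, 4 daily doses of 25 mg/kg. Cure means survival to 60 days after infection with no parasitemia relapse. Mean survival days counts all mice, with cured mice scored as >60 days.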

L6 = experiment: Cytotoxicity against rat L6 cells after 72 hrs by Alamar Blue assay; assay type: cell-based; conditions: L6, 72 h
How it was run: (§3)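 Uses T. b. rhodesiense STIB900, T. cruzi Tulahuen C2C4 LacZ intracellular amastigotes, or L6 rat myoblasts depending on line.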

[4] = test system: Trypanosoma brucei rhodesiense; experiment: Antiprotozoal activity against Trypanosoma brucei rhodesiense STIB900 infected in NMRI mouse assessed as reduction of parasitemia relapse at 5 mg/kg, ip qd for 4 days; assay type: functional, organism-based; design: dose 5 mg/kg; how it was run: as §2
[5] = Selectivity index, ratio of IC50 for rat L6 cells to IC50 for Plasmodium falciparum K1; assay type: toxicity, cell-based; conditions: L6 cells, read-out: Ratio IC50
How it was run: (§4)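 Selectivity index is IC50 against L6 rat myoblast cells divided by IC50 against the named parasite.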

Plasmodium falciparum = experiment: Antiprotozoal activity against chloroquine-resistant Plasmodium falciparum K1 after 48 hrs by [3H]-hypoxanthine incorporation assay; assay type: functional, organism-based; conditions: Plasmodium falciparum, K1
[6] = Selectivity index, ratio of IC50 for rat L6 cells to IC50 for Trypanosoma cruzi Tulahuen C2C4; assay type: toxicity, cell-based; conditions: read-out: Ratio IC50; how it was run: as §4
Trypanosoma cruzi = experiment: Antiprotozoal activity against intracellular amastigote form of Trypanosoma cruzi Tulahuen C2C4 expressing LacZ infected in rat L6 cells after 48 hrs; assay type: functional, organism-based; conditions: Tulahuen C2C4, L6, 48 h; how it was run: as §3
[7] = Selectivity index, ratio of IC50 for rat L6 cells to IC50 for Trypanosoma brucei rhodesiense STIB900; assay type: toxicity, cell-based; conditions: L6 cells, read-out: Ratio IC50; how it was run: as §4
[8] = test system: Trypanosoma brucei rhodesiense; experiment: Antiprotozoal activity against Trypanosoma brucei rhodesiense STIB900 after 72 hrs by Alamar Blue assay; assay type: functional, organism-based; conditions: Trypanosoma brucei, STIB900, 72 h; how it was run: as §3
[9] = Selectivity index, ratio of IC50 for rat L6 cells to IC50 for Leishmania amazonensis; assay type: toxicity, cell-based; conditions: read-out: Ratio IC50; how it was run: as §4
Leishmania amazonensis = experiment: Antiprotozoal activity against intracellular amastigote form of Leishmania amazonensis infected in CD1 mouse macrophages after 72 hrs by […]; assay type: functional, organism-based
Leishmania donovani [10] = experiment: Antiprotozoal activity against Leishmania donovani promastigotes infected in BALB/c mouse assessed as inhibition of liver parasitemia at 30 mg/kg, ip qd for 5 days; assay type: functional; conditions: 120 h, route intraperitoneal
How it was run: (§5)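 L. donovani-infected BALB/c mice dosed daily for 5 days, 30 mg/kg ip or 10 mg/kg orally, depending on line.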

Mus musculus = experiment: Toxicity in BALB/c mouse assessed as mortality at 30 mg/kg, ip qd for 5 days; assay type: organism-based; design: dose 30 mg/kg, route intraperitoneal; conditions: in vivo, 120 h
[11] = test system: Trypanosoma brucei rhodesiense; experiment: Antiprotozoal activity against Trypanosoma brucei rhodesiense STIB900 infected in NMRI mouse assessed as host mean survival days at 5 mg/kg, ip; assay type: functional; conditions: route intraperitoneal; how it was run: as §1
[12] = test system: Trypanosoma brucei rhodesiense; experiment: Antiprotozoal activity against Trypanosoma brucei rhodesiense STIB900 infected in NMRI mouse assessed as reduction of parasitemia relapse at 5 mg/kg, ip; assay type: functional, organism-based; design: dose 5 mg/kg; how it was run: as §2
Leishmania donovani [13] = experiment: Antiprotozoal activity against Leishmania donovani promastigotes infected in BALB/c mouse assessed as inhibition of liver parasitemia at 10 mg/kg, po qd for 5 days; assay type: functional; conditions: 120 h; how it was run: as §5

Cl.Cl.N=C(N)c1ccc(-c2cccc(-c3ccc(C(=N)N)cc3)c2)cc1
MSD [1]: >60 days | MSD [2]: >60 days | Activity [3]: Active | IC50 (L6): 31200 nM | Activity [4]: Active | selectivity ratio [5]: 1280 | IC50 (Plasmodium falciparum): 24 nM | selectivity ratio [6]: < 1 | IC50 (Trypanosoma cruzi): 71600 nM | selectivity ratio [7]: 8490 | IC50 [8]: 4 nM

Cl.Cl.Cl.N=C(Nc1ccc(-c2cc(Cl)cc(-c3cccc(NC(=N)c4ccccn4)c3)c2)cc1)c1ccccn1
IC50 (L6): 2640 nM | selectivity ratio [9]: 13 | IC50 (Leishmania amazonensis): 211 nM | selectivity ratio [5]: 12 | IC50 (Plasmodium falciparum): 219 nM | selectivity ratio [6]: 2 | IC50 (Trypanosoma cruzi): 1540 nM | selectivity ratio [7]: 24 | IC50 [8]: 109 nM | inhibition in vivo at 30 mg/kg (Leishmania donovani [10]): 23% | Activity (Mus musculus): Non-toxic

Cl.Cl.N=C(N)c1ccc(-c2cccc(-c3ccc(C(=N)N)nc3)c2)cn1
MSD [2]: >60 days | IC50 (L6): 22300 nM | Activity [4]: Active | selectivity ratio [5]: 1480 | IC50 (Plasmodium falciparum): 15 nM | selectivity ratio [6]: < 1 | IC50 (Trypanosoma cruzi): 43400 nM | selectivity ratio [7]: 3720 | IC50 [8]: 6 nM | MSD [11]: >60 days | Activity [12]: Active

CCCCCCCCCCCCCCCCOP(=O)([O-])OCC[N+](C)(C)C [MILTEFOSINE]
inhibition in vivo at 10 mg/kg (Leishmania donovani [13]): 96%
